Measurements gathered from unrelated publications.
Compare with care: the assays were run in different laboratories.
Target: Serine/threonine-protein kinase mTOR (MTOR, Homo sapiens, UniProt P42345)

Cc1cnn2ncc(-c3ccnc(N(C)C)n3)c2c1 — remaining binding (binding; 1 µM): 100%
O=C(NCC1CCOCC1)c1n[nH]cc1NC(=O)c1c(F)cccc1F — remaining binding (binding, competition with immobilised ligand; 1 µM): 100%
O=C(c1ccc(Nc2ncc(Cl)c(-c3cc4ccccc4s3)n2)cc1)N1CCC(N2CCCC2)CC1 — remaining binding (binding, competition with immobilised ligand; 1 µM): 80%
COc1cnc(Nc2cccc(S(N)(=O)=O)c2)nc1N1CCN(c2ccccc2)C(=O)C1 — remaining binding (binding, competition with immobilised ligand; 1 µM): 87%
COc1ncc2cc3ccccc3nc2c1C#N — remaining binding (cell-free assay, competition with immobilised ligand; 5 µM): 91%
CN(C)CC#Cc1ccc(OCCCc2sc(N3CCc4cccc(C(=O)Nc5nc6ccccc6s5)c4C3)nc2C(=O)O)c(F)c1 — remaining binding (cell-free assay, competition with immobilised ligand; 1 µM): 100%
N[C@H]1CCN(c2nccc(-c3cnn4ncccc34)n2)C1 — remaining binding (binding; 1 µM): 66%
O=C(O)[C@H]1[C@H](Cn2nnc3ccccc3c2=O)CC[C@@H]1C(=O)c1ccc(OCCC2CCOCC2)cc1 — remaining binding (cell-free assay, competition with immobilised ligand; 1 µM): 100%
CN(C)c1nccc(-c2cnn3ncccc23)n1 — remaining binding (binding; 1 µM): 100%
CN(C)C(=O)Cn1cc(-c2nc(C3(c4ccc(-c5cnc(N)nc5)cc4)CC3)no2)cn1 — remaining binding (cell-free assay, competition with immobilised ligand; 1 µM): 91%
c1cnn2ncc(-c3ccnc(N4CCC45COC5)n3)c2c1 — remaining binding (binding; 1 µM): 96%
O=C(Nc1ccc(Oc2ccc(F)cc2)cc1)N1CCc2ncccc2[C@H]1c1ccc(F)cc1 — remaining binding (cell-free assay, competition with immobilised ligand; 1 µM): 100%
O=C(c1ccc(Nc2ncc(Cl)c(-c3ccc(Cl)s3)n2)cc1)N1CCC(N2CCCC2)CC1 — remaining binding (binding, competition with immobilised ligand; 1 µM): 86%
CN1CCN(c2cnc3c(C4CCN(C(=O)c5ccc(OC(F)(F)F)cc5N)CC4)ncnc3c2)CC1 — remaining binding (cell-free assay, competition with immobilised ligand; 1 µM): 78%
CCN1CCN(Cc2ccc(C(=O)Nc3ccc(C)c(Oc4ccc5c(c4)CC(=O)N5)c3)cc2C(F)(F)F)CC1 — remaining binding (binding, competition with immobilised ligand; 1 µM): 100%
CC1CCCN1c1nccc(-c2cnn3ncccc23)n1 (centres unmarked) — remaining binding (binding; 1 µM): 95%
Nc1ncc2c(n1)-c1c([nH]c3ccc(C#CC4CC4)cc13)CCCC2 — remaining binding (binding, competition with immobilised ligand; 1 µM): 100%
CCC(=O)N[C@H]1CC[C@@H](C(=O)N(C)c2ccc(-c3nc4ccccc4o3)cc2)C1 — remaining binding (cell-free assay, competition with immobilised ligand; 1 µM): 92%
O=C(NCCCN1CCOCC1)c1ccc(Nc2nccc(-c3cc4ccccc4s3)n2)cc1 — remaining binding (binding, competition with immobilised ligand; 1 µM): 75%
C[C@@H]1CCN(c2nccc(-c3cnn4ncccc34)n2)C1 — remaining binding (binding; 1 µM): 97%
